Test [1] is described as follows: Inhibition of Staphylococcus aureus MurZ. A digest of the protocol:
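Poly(His)-tagged MurZ was expressed in E. coli BL21 Star (DE3) by autoinduction and purified by Co2+ affinity and gel filtration. At 25 °C, a 2-fold inhibitor series was added to enzyme preincubated 10 min in 50 mM Tris-HCl pH 7.8 with UDP-GlcNAc. PEP started a 30 min reaction. Released phosphate was read by malachite green-molybdate at A660 against phosphate standards. Means of three experiments ± SD.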

A short description of test [2]: Antibacterial activity against Staphylococcus aureus SH1000. It counts as functional.
The nature of test [3]: Inhibition of Escherichia coli MurA. A digest of the protocol: (§1)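 Poly(His)-tagged MurA from E. coli BL21 Star (DE3) (0.1 mM IPTG, 18 °C, 24 h), purified by Co2+ affinity and gel filtration. At 25 °C, a 2-fold inhibitor series went to 33.3 µg/mL enzyme preincubated 10 min in 50 mM Tris-HCl pH 7.8 with UDP-GlcNAc. PEP started a 30 min reaction. Phosphate was read by malachite green-molybdate at A660 against standards. Means of four experiments ± SD.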

The nature of test [4]: Inhibition of Staphylococcus aureus MurA. An outline of the steps:
as §1

The nature of test [5]: Antibacterial activity against Escherichia coli JM109. Type of test: functional.
Test [6] in a line: Inhibition of MDH.
Test [7] is described as follows: Inhibition of chymotrypsin.
Test [8] relates to UDP-N-acetylglucosamine 1-carboxyvinyltransferase (Escherichia coli K-12), P0A749 [C115D]. The test can be described thus: Inhibition of Escherichia coli MurA C115D mutant. A digest of the protocol: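 Purified E. coli MurA C115D mutant protein was tested with inhibitor at up to 120 µM.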

≈ marks a conversion by molar mass, not a printed value. Calls of active or inactive are those of the source. No cut-off for these calls is given here.

Chain of UDP-N-acetylglucosamine 1-carboxyvinyltransferase (Escherichia coli K-12), P0A749 [C115D] (P0A749 whole entry C115D): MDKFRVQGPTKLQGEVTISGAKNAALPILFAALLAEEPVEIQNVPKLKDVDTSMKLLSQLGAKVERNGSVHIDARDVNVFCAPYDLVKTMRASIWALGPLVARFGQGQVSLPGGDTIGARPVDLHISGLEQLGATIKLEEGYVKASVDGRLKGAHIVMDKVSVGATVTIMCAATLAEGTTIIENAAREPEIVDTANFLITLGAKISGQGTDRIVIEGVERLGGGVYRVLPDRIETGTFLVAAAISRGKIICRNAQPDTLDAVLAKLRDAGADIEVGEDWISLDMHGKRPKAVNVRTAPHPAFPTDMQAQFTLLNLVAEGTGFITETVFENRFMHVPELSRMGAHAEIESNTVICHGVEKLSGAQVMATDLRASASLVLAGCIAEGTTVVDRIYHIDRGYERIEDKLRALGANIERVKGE

One may read the IC50 as the concentration that inhibits the measured activity by half. One may read the MIC as the lowest concentration that inhibits growth of the organism. Lower therefore signals a more susceptible organism. For the compound `C[C@@H]1O[C@@H]1P(=O)(O)O` [FOSFOMYCIN], the 50% inhibitory concentration (IC50) in test [1] amounted to 1.37 µM; in test [3], 0.46 µM; in test [4], 1.36 µM. Moreover, the results for the MIC in test [2] and in test [5] were 16 µg/mL (≈ 116 µM) and 8 µg/mL (≈ 57.9 µM), respectively.
As to `Cl.Cl.OCCN1CCN(C2CCc3ccccc3C2)CC1` (stereo not given), the half-maximal inhibitory concentration (IC50) in test [1], in test [3] and in test [4] was > 120 µM throughout. Besides, the MIC in test [2] and in test [5] was > 256 µg/mL each time.
As for `COc1cc2c(cc1OC)C(=O)C(N1CCN(CCO)CC1)CC2.Cl.Cl` (stereo not given), the half-inhibitory concentration (IC50) in test [1] was found to be 18.8 µM; in test [3], 3.13 µM; in test [4] it was 17.4 µM. Besides, the result in test [6], in test [7] and in test [8] was inactive. Also, the MIC amounted to 128 µg/mL in test [2] and 256 µg/mL in test [5].
For `Cl.Cl.O=C1c2ccccc2CCC1N1CCN(CCO)CC1` (stereo not given), the results for the IC50 in test [1], in test [3] and in test [4] were 16.1 µM, 22.5 µM and 12.5 µM, respectively. In addition, the result in test [6] and in test [7] was inactive. Moreover, the MIC in test [2] came to 8 µg/mL; in test [5], 128 µg/mL.
For the compound `COc1cc2c(cc1OC)C(=O)C(N1CCN(Cc3ccccc3)CC1)CC2` (stereo not given), the half-inhibitory concentration (IC50) in test [1] came to 28.9 µM; in test [3] it was 22.6 µM; in test [4], 29 µM. Also, the result in test [6] and in test [7] was inactive. The MIC in test [2] was 64 µg/mL (≈ 168 µM); in test [5], > 256 µg/mL.
For the compound `O=C1c2ccccc2CCC1C1CCCCC1` (stereo not given), the concentration for half-maximal inhibition (IC50) in test [1], in test [3] and in test [4] was > 120 µM in each case. For the same compound, the MIC in test [2] and in test [5] was > 256 µg/mL in each case.
For `CN1CCN(C2CCc3ccccc3C2=O)CC1.Cl.Cl` (stereo not given), the IC50 was 22.9 µM in test [1], 8.53 µM in test [3] and 12 µM in test [4]. Moreover, the result in test [6], in test [7] and in test [8] was inactive. Also, the MIC in test [2] came out at 64 µg/mL; in test [5], 128 µg/mL.
Regarding `Cl.Cl.OCCN1CCN([C@@H]2CCc3ccccc3[C@H]2O)CC1`, the half-inhibitory concentration (IC50) in test [1], in test [3] and in test [4] was > 120 µM in each case. In addition, the MIC in test [2] and in test [5] was > 256 µg/mL in each case.

These data come from ChEMBL document CHEMBL1141516, “2-Aminotetralones: novel inhibitors of MurA and MurZ” (Bioorg Med Chem Lett, 2008).
